Several values for one entry are separate records, joined by “and”; a condition that tells them apart may be missing. Equal values may be shown once.
How the values were obtained:
[1] = tested on: A549 cells; assay: MTT assay, A549; type: cell-based, human; settings: read-out: IC50 A549, 72 h treatment
In short: (§1)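 Cells grown in DMEM with 10% FBS, penicillin and streptomycin, seeded at 5 × 10^3 per well for 24 h. Test compound added at 0, 1.56, 3.125, 6.25, 12.5, 25, 50 or 100 μM for 72 h. MTT (5 mg/mL stock) added for 4 h; medium replaced by DMSO; absorbance read at 490 nm for IC50.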

[2] = tested on: HaCaT cells; assay: MTT assay, HaCaT normal cells; type: cell-based, human; settings: read-out: IC50 HaCaT, 72 h treatment, normal cell line
In short: as §1

[3] = tested on: MCF-7 cells; assay: MTT assay, MCF-7; type: cell-based, human; settings: read-out: IC50 MCF-7, 72 h treatment
In short: as §1

[4] = tested on: MDA-MB-231 cells; assay: MTT assay, MDA-MB-231; type: cell-based, human; settings: read-out: IC50 MDA-MB-231, 72 h treatment
In short: as §1

[5] = tested on: HepG2 cells; assay: MTT assay, HepG2; type: cell-based, human; settings: read-out: IC50 HepG2, 72 h treatment
In short: as §1

[6] = tested on: MDA-MB-231 cells; assay: Comet assay; type: cell-based, human; settings: 5 and 10 μM
[7] = tested on: MDA-MB-231 cells in zebrafish xenografts; assay: Zebrafish xenograft breast cancer model; type: in vivo; settings: 5 μM, 72 h
In short: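 DiI-labelled MDA-MB-231 cells (10^7 cells/mL; 50–500 cells) microinjected into the perivitelline space near the SIVs of Tg(fli1:EGFP) zebrafish embryos at 48 hpf. Xenografted fish kept 10 per well in 2 mL aquaculture water with 0 or 5 μM test compound for 72 h. Fluorescence imaging every 24 h; n = 10/group.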

[8] = tested on: MDA-MB-231 cells; assay: TUNEL assay; type: cell-based, human; settings: 20 μM
In short: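 MDA-MB-231 cells given test compound (0, 10, 20 μM). Fixed in 4% p-formaldehyde in PBS 30 min; permeabilised with 0.3% Triton X-100 in PBS (25 °C, 8 min). TUNEL reaction mixture applied 1 h, then DAPI (0.5 μg/mL, 37 °C, 8 min) in the dark. Read by fluorescence microscopy.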

[9] = tested on: MDA-MB-231 cells; assay: Wound-healing assay; type: cell-based, human; settings: 72 h
In short: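 MDA-MB-231 cells (1 × 10^5/well) grown to >85% confluence, then scratched with a pipette tip. Treated with test compound (0, 2, 4 μM). The same field imaged every 24 h. Migration rate taken as scratch filling, averaged over 10 fields; N = 8. Means ± SEM; one-way ANOVA.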

[10] = tested on: HUVECs; assay: Tube formation assay; type: cell-based; settings: 5 and 10 μM, 6 h, VEGF 200 ng/mL
In short: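 Matrigel thawed at 4 °C for 24 h, coated into prechilled wells and set at 37 °C for at least 60 min. HUVECs (3 × 10^4) plated in DMEM with VEGF (200 ng/mL) plus test compound (0, 5, 10 μM) for 6 h at 37 °C. Tube networks imaged and analysed.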

[11] = tested on: MDA-MB-231 cells; assay: FITC-conjugated gelatin invasion assay; type: cell-based, human; settings: 5 μM, 24 h
In short: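 MDA-MB-231 cells (2 × 10^5 per well) treated with 0 or 5 μM test compound, plated on FITC-gelatin-coated coverslips, and incubated 24 h at 37 °C. Gelatin degradation (dark holes) imaged by laser confocal microscopy; invasive percentage derived. Means ± SEM; one-way ANOVA versus control.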

[12] = tested on: transgenic Tg(fli1a:EGFP) zebrafish embryos; assay: Angiogenic effect in vivo, transgenic zebrafish embryos; settings: 5.0 μM, compared with PTK787
[13] = Octanol/water partition coefficient; type: physicochemical; settings: room temperature
In short: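 Lipophilicity taken as Po/w = Ao/Aw. Test compound concentrations in the octanol and water phases measured from electronic absorption spectra.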

[14] = tested on: MDA-MB-231 cells; assay: Immunofluorescence of paxillin and F-actin; type: cell-based, human; settings: 5 and 10 μM, 24 h
In short: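 MDA-MB-231 cells on cover glass, exposed to test compound (0, 5, 10 μM) for 24 h, then fixed in 4% formaldehyde 25 min and blocked in 5% BSA 30 min. Stained with rabbit monoclonal anti-paxillin (1:100, 60 min), Alexa Fluor 488 anti-rabbit (1:200, 30 min), rhodamine phalloidin for F-actin (1:100, 30 min) and DAPI (0.5 μg/mL, 8 min). PBS washes between steps; confocal imaging.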

Molecule | IC50 [1] | IC50 [3] | IC50 [4] | IC50 [5] | logPo/w [13] | IC50 [2] | endogenous DSBs (olive tail moment, comet assay) [6] | percentage of γH2AX focal positive cells ([6]; 24 h) | metastasis of MDA-MB-231 cells into blood vessels [7] | number of MDA-MB-231 cells in zebrafish (proliferation) ([7]; versus control) | total area of SIV (tumor angiogenesis) ([7]; versus control) | apoptotic cells (TUNEL) [8] | wound-healing rate ([9]; 2 μM, versus control) | wound-healing rate ([9]; 4 μM) | tube formation of HUVECs [10] | invasive capability (FITC-gelatin degradation) [11] | ISV formation inhibition [12] | quantity of paxillin (focal adhesions) [14] | stress fibers (F-actin) [14]
N.N.[Cl][Pt][Cl] [Cis-platin, cisplatin, reference compound] | 21.1 ± 0.2 µM | 86.6 ± 5.9 µM | 20.9 ± 1.9 µM | 15.5 ± 0.4 µM |  | 7.1 ± 0.5 µM |  |  |  |  |  |  |  |  |  |  |  |  | 
[Ru(bpy)2(7-BEDPPZ)](ClO4)2 [Ru(bpy)2BEDPPZ] | 20 ± 0.7 µM | 74.9 ± 3.5 µM | ~17.2 µM and 17.2 µM | 97.5 ± 4.4 µM | −0.87 | 47.2 ± 2.6 µM | extremely increased | obviously increased | scarce MDA-MB-231 cells were found in the blood vessel | notably reduced | obviously less than that in the control group | many apoptotic cells were observed | less than half of the control group | further decreased | inhibited notably | markedly suppressed | more effectively inhibited ISV formation than PTK787 | decreased quantity of paxillins | inhibited
[Ru(bpy)2DPPZ](ClO4)2 | > 100 µM | > 100 µM | > 100 µM | > 100 µM | −1.87 | > 100 µM |  |  |  |  |  |  |  |  |  |  |  |  | 

Further molecules by falling IC50 [1], results first:

IC50 [1] | IC50 [3] | IC50 [4] | IC50 [5] | logPo/w [13] | Molecule | IC50 [2] | endogenous DSBs (olive tail moment, comet assay) [6] | percentage of γH2AX focal positive cells ([6]; 24 h) | metastasis of MDA-MB-231 cells into blood vessels [7] | number of MDA-MB-231 cells in zebrafish (proliferation) ([7]; versus control) | total area of SIV (tumor angiogenesis) ([7]; versus control) | apoptotic cells (TUNEL) [8] | wound-healing rate ([9]; 2 μM, versus control) | wound-healing rate ([9]; 4 μM) | tube formation of HUVECs [10] | invasive capability (FITC-gelatin degradation) [11] | ISV formation inhibition [12] | quantity of paxillin (focal adhesions) [14] | stress fibers (F-actin) [14]
93.3 ± 4.1 µM | 9.7 ± 6.1 µM | > 100 µM | > 100 µM | −2.17 | [Ru(bpy)2(7-CH3-DPPZ)](ClO4)2 [Ru(bpy)2MDPPZ] | > 100 µM |  |  |  |  |  |  |  |  |  |  |  |  | 
32.5 ± 1.6 µM | > 100 µM | > 100 µM | 23 ± 1.1 µM | −1.65 | [Ru(bpy)2(DPPN)](ClO4)2 [Ru(bpy)2BnDPPZ] | > 100 µM |  |  |  |  |  |  |  |  |  |  |  |  | 
